Measured values published in PMC4616004 (International journal for parasitology, 2008).
Where two headings read alike, the source gives them in different places.

Columns and labels:
[1] = tested on: Pf lipase (Pseudomonas fluorescens lipase); assay: fluorescent esterase assay; type: biochemical; conditions: pH 6.8, 25 °C, 1 mM MgCl2
How it was run: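 Commercial lipase, stored in glycerol-containing buffer at −20 °C, was used at 4.6 nM final. Acetyl, propionyl or butyryl 4-methylumbelliferyl esters were freshly diluted in ice-cold buffer (137 mM NaCl, 2.7 mM KCl). Reactions ran at 25 °C, with fluorescence (Ex 355, Em 444) read every minute and converted via a 4-methylumbelliferone standard curve. No-protein backgrounds were subtracted, and 10-min points were used. Km came from non-linear fits of duplicate/triplicate reactions.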

[2] = biological target: T1, MBP-CpHDAC3 (recombinant CpHDAC3) (Cryptosporidium parvum, UniProt Q5CPX0); assay: Fluor de Lys fluorogenic deacetylase assay; type: biochemical
T1 sequence (Q5CPX0 1-973): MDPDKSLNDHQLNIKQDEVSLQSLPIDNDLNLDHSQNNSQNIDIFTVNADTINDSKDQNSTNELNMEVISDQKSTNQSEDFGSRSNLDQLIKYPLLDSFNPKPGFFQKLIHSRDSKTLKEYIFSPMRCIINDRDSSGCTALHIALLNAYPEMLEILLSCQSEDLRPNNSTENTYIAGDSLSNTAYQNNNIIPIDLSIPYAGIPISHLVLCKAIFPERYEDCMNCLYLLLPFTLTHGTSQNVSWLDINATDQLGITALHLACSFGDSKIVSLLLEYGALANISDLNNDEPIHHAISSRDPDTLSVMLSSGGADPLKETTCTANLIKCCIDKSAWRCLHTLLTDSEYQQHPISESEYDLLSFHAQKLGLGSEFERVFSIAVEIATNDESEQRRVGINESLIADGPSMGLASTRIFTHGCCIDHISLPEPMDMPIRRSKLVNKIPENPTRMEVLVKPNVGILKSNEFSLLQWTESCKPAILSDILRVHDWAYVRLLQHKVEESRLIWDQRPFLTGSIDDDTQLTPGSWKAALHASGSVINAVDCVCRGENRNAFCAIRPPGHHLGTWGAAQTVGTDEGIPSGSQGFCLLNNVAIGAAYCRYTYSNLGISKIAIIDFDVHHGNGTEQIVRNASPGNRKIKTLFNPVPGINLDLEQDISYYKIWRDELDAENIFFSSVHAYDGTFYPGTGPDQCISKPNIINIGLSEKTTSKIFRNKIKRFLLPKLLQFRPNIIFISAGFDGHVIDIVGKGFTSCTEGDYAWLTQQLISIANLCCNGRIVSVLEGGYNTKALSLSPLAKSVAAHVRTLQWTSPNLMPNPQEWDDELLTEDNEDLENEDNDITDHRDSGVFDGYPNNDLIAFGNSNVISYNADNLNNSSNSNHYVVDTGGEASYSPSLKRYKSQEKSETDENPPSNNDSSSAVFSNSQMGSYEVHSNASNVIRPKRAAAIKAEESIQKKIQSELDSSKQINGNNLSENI

[3] = biological target: T1, MBP-CpHDAC3 (recombinant CpHDAC3); assay: Fluor de Lys fluorogenic deacetylase assay; type: biochemical; conditions: pH 8.1, 20 °C, 1 mM MgCl2
[4] = substrate: CC(=O)Oc1ccc2c(C)cc(=O)oc2c1; assay: fluorescent esterase assay; type: biochemical, Cryptosporidium parvum; conditions: pH 6.8, 25 °C, 1 mM MgCl2
[5] = substrate: CCC(=O)Oc1ccc2c(C)cc(=O)oc2c1; assay: fluorescent esterase assay; type: biochemical, Cryptosporidium parvum; conditions: pH 6.8, 25 °C, 1 mM MgCl2

Question: For `CC(=O)Oc1ccc2c(C)cc(=O)oc2c1` [4-methylumbelliferyl-acetate], which Km ([1]; read-out: Acetyl esterase / Km) is on record?
Answer: Its Km is 230 ± 48 µM.

Question: Which Km ([1]; read-out: Butyryl esterase / Km) does the source give for `CCCC(=O)Oc1ccc2c(C)cc(=O)oc2c1` [4-methylumbelliferyl-butyrate] here?
Answer: Its Km is 260 ± 30 µM.

Question: How did the Km ([1]; read-out: Propionyl esterase / Km) turn out when `CCC(=O)Oc1ccc2c(C)cc(=O)oc2c1` [4-methylumbelliferyl-propionate] was run?
Answer: The Km was 710 ± 390 µM.

Question: `Cn1cc(C(=O)Cc2ccccc2)cc1C=CC(=O)NO` [APHA 8] was tested. Which IC50 [2] did it give?
Answer: The IC50 was 310 ± 1.2 nM.

Question: For `C=C[C@@H](O)[C@@H]1O[C@H]1/C=C/[C@@H]1O[C@H]1[C@@H](C)O` [Depudecin], which IC50 [2] is on record?
Answer: The IC50 was 86 ± 2.4 nM.

Question: How did the IC50 [2] turn out when `CC(/C=C/C(=O)NO)=C\[C@@H](C)C(=O)c1ccc(N(C)C)cc1` [Trichostatin A] was run?
Answer: Its IC50 is 18 ± 1.3 nM.

Question: With `O=C(CCCCCCC(=O)Nc1ccccc1)NO` [Vorinostat] as the molecule, how does the IC50 [2] read?
Answer: Its IC50 is 89 ± 7.9 nM.

Question: Fluor de Lys substrate was tested. Which Km [3] did it give?
Answer: Its Km is 61 ± 3.4 µM.

B1: MBP-CpHDAC3 (recombinant CpHDAC3) (Cryptosporidium parvum Iowa II) (protein)
chain: MDPDKSLNDHQLNIKQDEVSLQSLPIDNDLNLDHSQNNSQNIDIFTVNADTINDSKDQNSTNELNMEVISDQKSTNQSEDFGSRSNLDQLIKYPLLDSFNPKPGFFQKLIHSRDSKTLKEYIFSPMRCIINDRDSSGCTALHIALLNAYPEMLEILLSCQSEDLRPNNSTENTYIAGDSLSNTAYQNNNIIPIDLSIPYAGIPISHLVLCKAIFPERYEDCMNCLYLLLPFTLTHGTSQNVSWLDINATDQLGITALHLACSFGDSKIVSLLLEYGALANISDLNNDEPIHHAISSRDPDTLSVMLSSGGADPLKETTCTANLIKCCIDKSAWRCLHTLLTDSEYQQHPISESEYDLLSFHAQKLGLGSEFERVFSIAVEIATNDESEQRRVGINESLIADGPSMGLASTRIFTHGCCIDHISLPEPMDMPIRRSKLVNKIPENPTRMEVLVKPNVGILKSNEFSLLQWTESCKPAILSDILRVHDWAYVRLLQHKVEESRLIWDQRPFLTGSIDDDTQLTPGSWKAALHASGSVINAVDCVCRGENRNAFCAIRPPGHHLGTWGAAQTVGTDEGIPSGSQGFCLLNNVAIGAAYCRYTYSNLGISKIAIIDFDVHHGNGTEQIVRNASPGNRKIKTLFNPVPGINLDLEQDISYYKIWRDELDAENIFFSSVHAYDGTFYPGTGPDQCISKPNIINIGLSEKTTSKIFRNKIKRFLLPKLLQFRPNIIFISAGFDGHVIDIVGKGFTSCTEGDYAWLTQQLISIANLCCNGRIVSVLEGGYNTKALSLSPLAKSVAAHVRTLQWTSPNLMPNPQEWDDELLTEDNEDLENEDNDITDHRDSGVFDGYPNNDLIAFGNSNVISYNADNLNNSSNSNHYVVDTGGEASYSPSLKRYKSQEKSETDENPPSNNDSSSAVFSNSQMGSYEVHSNASNVIRPKRAAAIKAEESIQKKIQSELDSSKQINGNNLSENI
Question: Which Km [4] does the source give for B1 here?
Answer: Its Km is 89 ± 18 µM.

Question: And the kcat [4]?
Answer: The kcat was 0.01 ± 0.00089 s⁻¹.

Question: And the Km [5]?
Answer: Its Km is 77 ± 30 µM.

Question: And the kcat [5]?
Answer: The kcat was 0.00058 ± 9.2e-05 s⁻¹.
